Results reported in ChEMBL document CHEMBL1151863, “Discovery of thioether-bridged cyclic pentapeptides binding to Grb2-SH2 domain with high affinity” (Bioorg Med Chem Lett, 2009).
Numbered stars: 1 amine (or outer) side, 2 acyl side, 3 side chain; on linkers, the order of the positions; unused ones are H or OH. Bridge positions count the residues as written; N and C are the ends. Square brackets hold non-standard residues; d marks the D form. Peptide text beside a SMILES is read from it. pY = N[C@@H](Cc1ccc(OP(=O)(O)O)cc1)C(=O)O; X1 = O=C(C1(N[*:1])CCCNC1)[*:2]

Target: Growth factor receptor-bound protein 2 (Homo sapiens, UniProt P62993)
Assay: Binding affinity to GST-tagged recombinant Grb2 SH2 domain by Biacore assay
Method in brief: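 Surface plasmon resonance (Biacore) binding to the Grb2-SH2 domain, reported as Kd. Values are means of two experiments, with standard deviation given.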

Growth factor receptor-bound protein 2, sequence (P62993 whole entry, the tested form may be a part): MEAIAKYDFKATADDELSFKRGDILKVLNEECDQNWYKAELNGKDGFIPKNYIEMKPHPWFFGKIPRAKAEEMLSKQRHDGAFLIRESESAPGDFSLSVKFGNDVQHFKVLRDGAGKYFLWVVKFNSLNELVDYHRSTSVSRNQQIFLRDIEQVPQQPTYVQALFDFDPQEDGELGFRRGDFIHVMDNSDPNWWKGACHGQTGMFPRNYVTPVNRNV

| SMILES | Kd [nM] |
| --- | --- |
| NC(=O)C[C@H]1NC(=O)C2(CCCCC2)NC(=O)[C@@H](Cc2ccc(OP(=O)(O)O)cc2)NC(=O)C[S@@+]([O-])C[C@H](C(N)=O)NC(=O)[C@@H](Cc2ccc3ccccc3c2)NC1=O (single isomer, unassigned) | 4800 |
| CC(C)[C@@H]1NC(=O)[C@H](CC(N)=O)NC(=O)C2(CCCNC2)NC(=O)[C@H](Cc2ccc(OP(=O)(O)O)cc2)NC(=O)CSC[C@@H](C(N)=O)NC1=O (some centres not stated) ({CH2CO}-[pY][X1]NVC-NH2; thioether N-5) | 359 |
